Assay results taken from ChEMBL document CHEMBL4138171, “Design, synthesis and biological evaluation of novel aryldiketo acids with enhanced antibacterial activity against multidrug resistant bacterial strains” (Eur J Med Chem, 2018).
Values after ≈ are worked out from the molar mass of the structure shown.

Key:
Staphylococcus aureus [1] = assay: Antibacterial activity against Staphylococcus aureus EMRSA-15 after 16 hrs by microdilution method; type: functional; conditions: EMRSA-15, 16 h
Procedure, shortened: (§1)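 Broth microdilution in cation-adjusted Mueller-Hinton broth (20 mg/l Ca2+, 10 mg/L Mg2+), inoculum 5×10^5 CFU/mL. Compounds from DMSO stocks, final DMSO <1%, tested over 0.12–128 µg/ml. Incubated 37 °C and read visually after 16 h. MIC is the lowest concentration with no visible growth, determined at least twice and converted to µmol/L.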

Albumin [2] = molecular target: T1, Albumin (Homo sapiens, UniProt P02768); assay: Binding affinity to human serum albumin at 293K by fluorescence spectroscopic method; type: ADME; conditions: isolated protein
T1 sequence (P02768 whole entry): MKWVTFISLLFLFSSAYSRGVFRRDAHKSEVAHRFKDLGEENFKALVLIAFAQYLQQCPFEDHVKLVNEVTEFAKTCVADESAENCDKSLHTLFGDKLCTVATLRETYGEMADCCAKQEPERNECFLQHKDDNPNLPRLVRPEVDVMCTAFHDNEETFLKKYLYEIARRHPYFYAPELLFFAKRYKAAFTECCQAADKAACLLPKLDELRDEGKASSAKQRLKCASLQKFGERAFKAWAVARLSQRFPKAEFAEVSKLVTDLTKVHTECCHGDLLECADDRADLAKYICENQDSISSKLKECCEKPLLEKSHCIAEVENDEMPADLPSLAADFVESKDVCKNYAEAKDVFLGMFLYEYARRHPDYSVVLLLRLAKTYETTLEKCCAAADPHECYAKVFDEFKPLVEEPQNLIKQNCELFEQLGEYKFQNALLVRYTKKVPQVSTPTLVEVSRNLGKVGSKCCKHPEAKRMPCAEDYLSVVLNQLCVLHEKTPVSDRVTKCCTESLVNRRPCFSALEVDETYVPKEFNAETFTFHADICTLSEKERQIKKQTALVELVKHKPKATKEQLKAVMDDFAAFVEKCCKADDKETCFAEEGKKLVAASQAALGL
Procedure, shortened: (§2)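 Fatty acid-free HSA held at 5 × 10^-7 M in 30 mM PBS pH 7.38, titrated with compound DMSO stock at 0.5–8 molar equivalents (final DMSO ≤2%). Equilibrated 20 min after each addition. Fluorescence excitation 280 nm, emission 300–450 nm, PBS background subtracted. Quenching recorded at 293, 303 and 310 K and analysed by Stern-Volmer, molar ratio and van't Hoff treatment.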

Staphylococcus aureus [3] = assay: Antibacterial activity against erythromycin-resistant Staphylococcus aureus RN4220 after 16 hrs by microdilution method; type: functional; conditions: RN4220, 16 h
Procedure, shortened: (§3)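 Broth microdilution in cation-adjusted Mueller-Hinton broth (20 mg/l Ca2+, 10 mg/L Mg2+), inoculum 5×10^5 CFU/mL. Compounds in DMSO, solvent under 1% in well, tested over 0.12-128 µg/ml. […] Each determined at least twice; values converted to µmol/L.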

Enterococcus faecalis = assay: Antibacterial activity against Enterococcus faecalis NCTC 12697 after 16 hrs by microdilution method; type: functional; conditions: NCTC 12697, 16 h; procedure, shortened: as §1
Albumin [4] = molecular target: T1, Albumin; assay: Binding affinity to human serum albumin at 303K by Stern-Volmer plot method; type: ADME; conditions: isolated protein; procedure, shortened: as §2
Albumin [5] = molecular target: T1, Albumin; assay: Binding affinity to human serum albumin at 310K by fluorescence spectroscopic method; type: ADME; conditions: isolated protein; procedure, shortened: as §2
Staphylococcus aureus [6] = assay: Antibacterial activity against tetracycline/methicillin-resistant Staphylococcus aureus XU212 after 16 hrs by microdilution method; type: functional; conditions: XU212, 16 h; procedure, shortened: as §3
[7] = Octanol/phosphate buffer distribution co-efficient, log D of the compound at 7.4 by shake-flask method; type: physicochemical; conditions: pH 7.4
Procedure, shortened: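 Shake-flask partition between octanol and 10 mM phosphate buffer pH 7.4. Compound stock 5.0 × 10^-3 M in buffer-saturated octanol. Aqueous concentration measured spectrophotometrically against a calibration curve; octanol concentration taken by difference. Three octanol/buffer volume ratios; mean ± 95% CI.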

Staphylococcus aureus [8] = assay: Antibacterial activity against methicillin-sensitive Staphylococcus aureus NCTC 12981 after 16 hrs by microdilution method; type: functional; conditions: NCTC 12981, 16 h; procedure, shortened: as §1
Albumin [9] = molecular target: T1, Albumin; assay: Binding affinity to human serum albumin assessed as Gibbs free energy change at 303K by Van't Hoff plot method; type: ADME; conditions: isolated protein; procedure, shortened: as §2
Albumin [10] = molecular target: T1, Albumin; assay: Binding affinity to human serum albumin assessed as Gibbs free energy change at 310K by Van't Hoff plot method; type: ADME; conditions: isolated protein; procedure, shortened: as §2
[11] = Cytotoxicity against human MRC5 cells; type: cell-based
Albumin [12] = molecular target: T1, Albumin; assay: Binding affinity to human serum albumin assessed as change in entropy at 293K by Van't Hoff plot method; type: ADME; conditions: isolated protein; procedure, shortened: as §2
Albumin [13] = molecular target: T1, Albumin; assay: Binding affinity to human serum albumin at 293K by Stern-Volmer plot method; type: ADME; conditions: isolated protein; procedure, shortened: as §2
Staphylococcus aureus [14] = assay: Antibacterial activity against methicillin-resistant Staphylococcus aureus NCTC 13373 after 16 hrs by microdilution method; type: functional; conditions: NCTC 13373, 16 h; procedure, shortened: as §3
Bacillus subtilis = assay: Antibacterial activity against Bacillus subtilis NCTC 10400 after 16 hrs by microdilution method; type: functional; conditions: NCTC 10400, 16 h; procedure, shortened: as §1
Staphylococcus aureus [15] = assay: Antibacterial activity against Norfloxacin-resistant Staphylococcus aureus 1199B over-expressing NorA after 16 hrs by microdilution method; type: functional; procedure, shortened: as §3
Albumin [16] = molecular target: T1, Albumin; assay: Binding affinity to human serum albumin assessed as Gibbs free energy change at 293K by Van't Hoff plot method; type: ADME; conditions: isolated protein; procedure, shortened: as §2
Albumin [17] = molecular target: T1, Albumin; assay: Binding affinity to human serum albumin at 293K by Van't Hoff plot method; type: ADME; conditions: isolated protein; procedure, shortened: as §2
[18] = Acidity constant, pKa of the compound at 5 x 10^-5 M by UV/Vis spectrophotometric titration method; type: physicochemical
Procedure, shortened: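 Spectrophotometric titration at 20 ± 0.5 °C of a 5 × 10^-5 M working solution (ethanol, then 10 mM phosphate buffer pH 10.44, I = 0.1 M NaCl). Acidified stepwise with H3PO4 to pH ~4, with pH monitored continuously. UV/Vis spectra 210–600 nm against blank. pKa2 taken from the slope of the linearized absorbance equation. Three sets; mean ± 95% CI.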

Albumin [19] = molecular target: T1, Albumin; assay: Binding affinity to human serum albumin at 303K by Van't Hoff plot method; type: ADME; conditions: isolated protein; procedure, shortened: as §2
Albumin [20] = molecular target: T1, Albumin; assay: Binding affinity to human serum albumin at 310K by Van't Hoff plot method; type: ADME; conditions: isolated protein; procedure, shortened: as §2
Escherichia coli = assay: Antibacterial activity against Escherichia coli NCTC 12241 after 16 hrs by microdilution method; type: functional; conditions: NCTC 12241, 16 h; procedure, shortened: as §1
Albumin [21] = molecular target: T1, Albumin; assay: Binding affinity to human serum albumin at 303K by fluorescence spectroscopic method; type: ADME; conditions: isolated protein; procedure, shortened: as §2
Albumin [22] = molecular target: T1, Albumin; assay: Binding affinity to human serum albumin assessed as change in enthalpy at 293K by Van't Hoff plot method; type: ADME; conditions: isolated protein; procedure, shortened: as §2
Albumin [23] = molecular target: T1, Albumin; assay: Binding affinity to human serum albumin at 310K by Stern-Volmer plot method; type: ADME; conditions: isolated protein; procedure, shortened: as §2

O=C(O)/C(O)=C/C(=O)c1cc(C2CCCCC2)ccc1C1CCCCC1
MIC (Staphylococcus aureus [1]): 22 µM (≈ 7.84 µg/mL)
logKb (Albumin [2]): 7.02
MIC (Staphylococcus aureus [3]): 11 µM (≈ 3.92 µg/mL)
MIC (Enterococcus faecalis): 6 µM (≈ 2.14 µg/mL)
KSV (Albumin [4]): 1.6 ×10⁶ /M
Ka (Albumin [4]): 1.02 ×10⁶ /M
Kq (Albumin [4]): 2.26 ×10¹⁴ /M/s
logKb (Albumin [5]): 6.75
MIC (Staphylococcus aureus [6]): 11 µM (≈ 3.92 µg/mL)
logD [7]: 2.6
MIC (Staphylococcus aureus [8]): 11 µM (≈ 3.92 µg/mL)
deltaG (Albumin [9]): -8.6 kcal/mol
deltaG (Albumin [10]): -8.75 kcal/mol
IC90 [11]: 30 µM
deltaS (Albumin [12]): 96.76 J/mol/K
KSV (Albumin [13]): 1.72 ×10⁶ /M
Ka (Albumin [13]): 1.06 ×10⁶ /M
Kq (Albumin [13]): 2.42 ×10¹⁴ /M/s
MIC (Staphylococcus aureus [14]): 11 µM (≈ 3.92 µg/mL)
MIC (Bacillus subtilis): 125 µM (≈ 44.6 µg/mL)
MIC (Staphylococcus aureus [15]): 11 µM (≈ 3.92 µg/mL)
deltaG (Albumin [16]): -8.36 kcal/mol
lnK (Albumin [17]): 14.36 M⁻¹
pKa at 50 µM [18]: 7.56
lnK (Albumin [19]): 14.29 M⁻¹
lnK (Albumin [20]): 14.21 M⁻¹
MIC (Escherichia coli): > 128 µg/mL
logKb (Albumin [21]): 6.84
deltaH (Albumin [22]): -1.59 kcal/mol
KSV (Albumin [23]): 1.48 ×10⁶ /M
Ka (Albumin [23]): 0.95 ×10⁶ /M
Kq (Albumin [23]): 2.09 ×10¹⁴ /M/s
